In ChEMBL document CHEMBL3243929, “Cannabinoids. 2. Synthesis and central nervous system activities of some B-ring homocannabinoid derivatives and related lactones” (1977):
The source made the active and inactive calls. The rule behind the calls is not given here.

Assays:
[1] = tested on: Rattus norvegicus; assay: CNS activity in rat assessed as increase in latency to kill at 10 mg/kg, po by muricidal rat test; format: functional, organism-based; set-up: dose 10 mg/kg
In short: (§1)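 Oral dosing in rats in the septal-lesioned and muricidal assays, with a 10 mg/kg po screening dose. Active compounds were titrated down to a minimum effective dose. Vehicle controls were given on the same injection-volume basis.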

[2] = tested on: Mus musculus; assay: CNS activity in po dosed mouse assessed as decrease in early exploratory behavior in activity cage; format: functional; settings: read-out: MED
In short: (§2)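 Oral dosing in mice, with a 20 mg/kg po screening dose. Active compounds were titrated down to a minimum effective dose. Vehicle controls were given on the same injection-volume basis.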

[3] = tested on: Rattus norvegicus; assay: CNS activity in rat assessed as decrease in septal-lesioned-induced hyperactivity at 10 mg/kg, po by septal-lesioned rat test; format: functional, organism-based; set-up: dose 10 mg/kg; in short: as §1
[4] = tested on: Rattus norvegicus; assay: CNS activity in po dosed rat assessed as increase in latency to kill by muricidal rat test; format: functional; settings: read-out: MED; in short: as §1
[5] = tested on: Rattus norvegicus; assay: CNS activity in po dosed rat assessed as decrease in septal-lesioned-induced hyperactivity by septal-lesioned rat test; format: functional; settings: read-out: MED; in short: as §1
[6] = tested on: Mus musculus; assay: CNS activity in mouse assessed as decrease in early exploratory behavior in activity cage at 20 mg/kg, po; format: functional, organism-based; set-up: dose 20 mg/kg; in short: as §2

Compound | Activity [1] | minimal effective dose [2] | Activity [3] | minimal effective dose [4] | minimal effective dose [5] | Activity [6]
CCCCCCC(C)(C)c1cc(O)c2c(c1)OCC(C)(C)C1=C2CC(C)CC1 (centres undefined) | inactive | 20 mg/kg | inactive |  |  | 
CCCCCc1cc(O)c2c(c1)OC(C)(C)[C@@H]1CCC(C)=C[C@@H]21 [DRONABINOL] |  | 10 mg/kg | inactive | 5 mg/kg |  | 
CCCCCCC(C)(C)c1cc(O)c2c(c1)OCCC1=C2CC(C)CC1 (centres undefined) |  | 1.25 mg/kg |  | 1.25 mg/kg | 1.25 mg/kg | 
CCCCCCC(C)(C)c1cc(O)c2c(c1)OC(=O)C(C)(C)C1=C2CC(C)CC1 (centres undefined) | inactive |  | inactive |  |  | inactive
CCCCCCC(C)(C)c1cc(O)c2c3c(c(=O)oc2c1)CCC(C)C3 (centres undefined) | inactive |  | inactive |  |  | inactive
CCCCCCC(C)(C)c1cc(O)c2c(c1)OC(C)(C)C1=C2CC(C)CC1 (centres undefined) |  | 0.62 mg/kg |  | 0.62 mg/kg | 1.25 mg/kg | 
CCCCCCC(C)(C)c1cc(O)c2c(c1)OC(C)(C)CC1=C2CC(C)CC1 (centres undefined) |  | 2.5 mg/kg | inactive | 2.5 mg/kg |  | 
CCCCCCC(C)(C)c1cc(O)c2c(c1)OC(=O)CC1=C2CC(C)CC1 (centres undefined) |  | 5 mg/kg | inactive | 5 mg/kg |  | 
